Shown are actives, neighbours in structure and some others; about 3.7% of the full set was active somewhere.
KCNK3 block: human KCNK3 channel inhibitors, primary screen, CHO cells, FluxOR thallium flux, B-score; FluxOR fluorescence; active compounds read low; B-score at 10 µM; actives 0.84% (n = 340,000);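 active means B-score under library mean minus 4 SD, starting fluorescence ratio at most library mean plus 5 SD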;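 further: more negative B-score means stronger inhibition of thallium flux through KCNK3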
hERG protect: hERG rescue from dofetilide block, primary screen, cell-based, CHO-hERG, FluxOR thallium flux, dofetilide IC70; Voltage-gated inwardly rectifying potassium channel KCNH2 (Homo sapiens), Q12809; dofetilide IC70 present; activation (rescue from dofetilide block), less the hit threshold, % at 10 µM; actives 0.51% (n = 310,000);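 active means activation above the mean of controls blocked by dofetilide plus 5 SD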;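 further: thallium influx through hERG after potassium depolarization seen as dye fluorescence rise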
Target sequence (Q12809 whole entry, looked up): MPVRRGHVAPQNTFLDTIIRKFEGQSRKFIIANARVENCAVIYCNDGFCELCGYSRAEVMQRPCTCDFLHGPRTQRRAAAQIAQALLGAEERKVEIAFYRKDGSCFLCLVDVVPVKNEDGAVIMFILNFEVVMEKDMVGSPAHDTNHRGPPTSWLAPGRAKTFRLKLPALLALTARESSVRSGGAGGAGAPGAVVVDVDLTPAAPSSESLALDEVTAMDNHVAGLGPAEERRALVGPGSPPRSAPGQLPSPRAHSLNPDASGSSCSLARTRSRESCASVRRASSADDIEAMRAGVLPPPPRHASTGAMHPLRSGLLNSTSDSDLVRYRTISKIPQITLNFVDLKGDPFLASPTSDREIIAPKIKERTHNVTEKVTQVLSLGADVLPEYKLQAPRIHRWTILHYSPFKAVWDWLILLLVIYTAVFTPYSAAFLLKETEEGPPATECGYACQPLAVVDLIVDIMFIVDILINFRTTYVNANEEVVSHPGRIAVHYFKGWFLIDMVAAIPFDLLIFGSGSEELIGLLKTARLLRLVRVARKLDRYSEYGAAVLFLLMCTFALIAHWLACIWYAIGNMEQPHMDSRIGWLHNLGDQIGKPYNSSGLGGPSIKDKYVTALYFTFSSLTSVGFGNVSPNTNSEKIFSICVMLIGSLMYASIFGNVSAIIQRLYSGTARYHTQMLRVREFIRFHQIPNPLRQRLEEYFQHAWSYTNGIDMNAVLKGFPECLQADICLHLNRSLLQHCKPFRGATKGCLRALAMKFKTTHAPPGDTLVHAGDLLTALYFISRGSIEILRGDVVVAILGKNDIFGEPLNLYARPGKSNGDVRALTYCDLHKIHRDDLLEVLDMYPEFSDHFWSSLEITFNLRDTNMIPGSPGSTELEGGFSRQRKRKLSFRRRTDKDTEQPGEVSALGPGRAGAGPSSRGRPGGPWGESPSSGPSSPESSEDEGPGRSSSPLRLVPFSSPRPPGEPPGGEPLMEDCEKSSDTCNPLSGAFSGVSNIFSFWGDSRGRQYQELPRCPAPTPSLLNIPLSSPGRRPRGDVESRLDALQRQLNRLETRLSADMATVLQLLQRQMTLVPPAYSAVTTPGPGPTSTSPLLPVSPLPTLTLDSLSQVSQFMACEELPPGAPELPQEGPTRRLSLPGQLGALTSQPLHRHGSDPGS
Kir21 block: inhibitors of mouse Kir2.1 inward-rectifier potassium channel; HEK293-Kir2.1, FluxOR thallium flux fluorescence; active compounds read low; B-score at 10 µM; actives 0.85% (n = 310,000);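 active means fluorescence ratio B-score at or below minus 3 SD of library scores, with starting-brightness B-score within 2 SD, cut at about -4.2 in these data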;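 further: channel flux triggered by added potassium and thallium sulfate stimulus; B-score of peak minus minimum fluorescence over baseline after thallium stimulus; more negative B-score means stronger Kir2.1 block with less thallium influx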
KCNQ1 pot: potentiators or activators of KCNQ1 channel, primary screen, cell-based, thallium flux, high-throughput; Potassium voltage-gated channel subfamily KQT member 1 (Homo sapiens), P51787; CHO-K1 KCNQ1, thallium flux FluxOR fluorescence; active compounds read high; B-score at 10 µM; actives 0.35% (n = 310,000);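 active means fluorescence ratio B-score, a plate-corrected score, at least three library SD, with initial intensity B-score within 5 SD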
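Assay system: CHO-K1 cells stably expressing KCNQ1; Medium: assay buffer with matched DMSO; Also added: K+/Tl+ depolarizing stimulus; Dosing: single dose; Timing: dye 90 min, compound 20 min, room temperature; Measured by: kinetic FluxOR thallium fluorescence, 10-s 1-Hz baseline, 110-s post-stimulus read; Read-out: peak-minus-minimum fluorescence over initial fluorescence, negative-control normalized, B-scored.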
KCNK9 inh: KCNK9 potassium channel inhibitors, primary screen, HEK293 cells, thallium flux | AID 488922, 2010 | FluxOR thallium flux fluorescence; active compounds read low | actives 1.2% (n = 310,000) | B-score at 10 µM;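 active means ratio B-score over 3 SD below the library mean, with starting fluorescence within 5 SD of its mean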;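 further: negative B-score means less thallium flux so channel inhibition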
KCNQ1 block: inhibitors of human KCNQ1 channel, primary screen, cell-based, thallium flux, high-throughput | AID 2642, 2010 | Potassium voltage-gated channel subfamily KQT member 1 (Homo sapiens), P51787 | B-score at 10 µM | actives 1.3% (n = 310,000) | CHO-K1 KCNQ1, FluxOR thallium flux fluorescence; active compounds read high;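 active means compounds whose thallium flux B-score, printed positive for inhibition, exceeds three library SD while starting fluorescence stays within three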;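 further: channel opened by potassium depolarization with thallium stimulus after 20 min compound exposure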
KCNK9 inh conf: KCNK9 potassium channel inhibitors, confirmation, HEK293 cells, thallium flux, duplicate | AID 492992, 2010 | shares compounds with KCNK9 inh | FluxOR thallium flux fluorescence | inhibition, % at 10 µM | actives 43% (n = 4,900);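 active means thallium signal inhibited by more than 5 SD of the compound-free buffer control wells, on both duplicate plates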
Kir21 sel: mouse Kir2.1 channel inhibition, confirmation, selectivity assay for KCNK9 modulator project, cell-based, HEK293, thallium flux; shares compounds with KCNK9 inh; actives 4% (n = 4,900); Kir2.1 cells, FluxOR thallium flux fluorescence; AID 492993, 2010; inhibition, % at 10 µM;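 active means thallium signal drop more than 5 SD beyond the mean of the no-compound control wells, seen in both duplicate plates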;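 further: signal is fluorescence rise after thallium addition divided by baseline fluorescence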
HEK293 Tl ctr: thallium flux in non-induced HEK293 cells, confirmation, counter-screen for KCNK9 inhibitor project, cell-based, second counter screen, non-induced KCNK9-HEK293. actives 40% (n = 4,900). inhibition, % at 10 µM. shares compounds with KCNK9 inh. FluxOR thallium flux;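 active means thallium signal drop beyond 5 SD of the untreated control mean, on both duplicate plates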
Large screens that a line does not name were inactive (follow-up assays come after a bar, where shown); ! = not active in a repeat.

O=C(CSCc1ccc(Cl)cc1)NN=C1CCCCCC1	none
COC(=O)[C@]1(C)N[C@H](CN(C)C(=O)COc2ccccc2)[C@@H]2C(=O)N(C)C(=O)[C@@H]21	none (no result: hERG protect, Kir21 block, KCNQ1 pot, KCNK9 inh, KCNQ1 block)
CCOC(=O)c1cc2c(ccn2C)n1Cc1ccc(C#N)cc1	KCNK9 inh -8.33 | KCNK9 inh conf 37.0% | Kir21 sel inactive | HEK293 Tl ctr 30.5%
O=C(c1cccs1)N1CCCC(c2nc3c(nnn3Cc3ccccc3Cl)c(=O)[nH]2)C1 (stereo not given)	none
CCCCOc1ccccc1NC(=O)c1scc2c1OCCO2	KCNK9 inh -12 | KCNK9 inh conf 48% | Kir21 sel inactive | HEK293 Tl ctr 36%
COc1ccc(N(CC(=O)N/N=C/c2cccnc2)S(=O)(=O)c2ccc(C)cc2)cc1OC	none
O=S1OCCN1c1ccccc1 (stereo not given)	none
NC(=O)CSc1nccn1Cc1ccccc1	none
COc1ccc(C)cc1N(C(=O)c1ccccc1F)c1nc2ccccc2s1	KCNK9 inh -9.7 | KCNK9 inh conf 46% | Kir21 sel inactive | HEK293 Tl ctr 36%
CCN(CC)CCN1C(=O)/C(=C\c2ccc(Cl)c([N+](=O)[O-])c2)SC1=Nc1ccc(OC)cc1	none
Cc1cccc(C)c1OCc1cc(C(=O)N2CCCCCCC2)no1	none
Cc1ccc(S(=O)(=O)N2CCN(C(=O)CCC(=O)Nc3ccc(Br)c(C)c3)CC2)cc1	none (no result: hERG protect, Kir21 block, KCNQ1 pot, KCNK9 inh, KCNQ1 block)
Fc1cccc(F)c1-n1c(CN2CCCCC2)csc1=S	none
CCc1ccccc1NC(=O)/C(C#N)=C/c1ccc(Sc2ccccc2)o1	KCNK9 inh -13.6 | KCNK9 inh conf 53.0% | Kir21 sel inactive | HEK293 Tl ctr 51.0%
CC(C)Cc1nc(N2CCC(C(N)=O)CC2)c2nnn(Cc3ccccc3)c2n1	none
Cc1cc(OCc2cc(C(=O)N3CCN(CC4CC4)CC3)no2)cc(C)c1Cl	none
COc1ccc(CSCC(=O)Nc2ccccc2SC)cc1	none | KCNK9 inh conf inactive | Kir21 sel inactive | HEK293 Tl ctr inactive
Cc1ccc(OCc2cc(C(=O)NC3CCCCC3)no2)cn1	none
COc1ccc(OC)c(Nc2nc(C3CC3)nc3c2nnn3Cc2ccccc2)c1	none | KCNK9 inh conf inactive | Kir21 sel inactive | HEK293 Tl ctr inactive
CN(Cc1ccccc1Br)C(=O)CSc1nnnn1C1CC1	none (no result: hERG protect, Kir21 block, KCNQ1 pot, KCNK9 inh, KCNQ1 block)
O=c1cc(/C=C/c2ccccc2)oc2c1ccc1ccccc12	KCNK9 inh -8.3 | KCNK9 inh conf inactive | Kir21 sel inactive | HEK293 Tl ctr inactive
COc1ccc(C#Cc2ccc3c(=O)c4ccccc4n(C)c3c2)cc1	none | KCNK9 inh conf inactive | Kir21 sel inactive | HEK293 Tl ctr inactive
COc1ccc(-n2cc(CNCCc3nc(C)cc(C)n3)c(-c3ccccc3Cl)n2)cc1	none
CCCCCCCCCCOC(=O)Cn1c(COc2ccc(OC)cc2)[n+](C)c2ccccc21	Kir21 block -8.59, KCNK9 inh -16.5, KCNQ1 block 10 | KCNK9 inh conf 70.0% | Kir21 sel 75.0% | HEK293 Tl ctr 33.0%!
Cc1ccc(-c2nnc(-c3ccc(NC(=O)Cc4cccs4)cc3)o2)cc1	none
COC(=O)CC1(C(=O)OC)Oc2ccc(Br)cc2C(=O)N1c1cc(Cl)c(Cl)cc1Cl (stereo not given)	KCNK9 inh -8.6 | KCNK9 inh conf 25% | Kir21 sel inactive | HEK293 Tl ctr 42%
COc1ccc(NC(=O)CCCNC(=O)c2ccc(Cl)cc2)cc1S(=O)(=O)N1CCOCC1	none (no result: hERG protect, Kir21 block, KCNQ1 pot, KCNK9 inh, KCNQ1 block)
COC(=O)c1nn(-c2ccccc2)c(Cl)c1/C=N/O	none
Cc1ccc(C(C)NC(=O)c2cc3cc(Br)ccc3oc2=N)cc1 (stereo not given)	KCNQ1 block 7 | KCNK9 inh conf inactive | Kir21 sel inactive | HEK293 Tl ctr inactive
O=C(COc1ccc2ccccc2c1)Nc1cccc2cccnc12	KCNK9 inh -8.68 | KCNK9 inh conf 45.5% | Kir21 sel inactive | HEK293 Tl ctr 39.0%
Cc1ccc(Cl)cc1N1CCN(S(=O)(=O)c2cccc(S(=O)(=O)N3CCCC3)c2)CC1	KCNK3 block -11, KCNK9 inh -10.2 | KCNK9 inh conf 49.0% | Kir21 sel inactive | HEK293 Tl ctr 32.0%
O=C(NCCS(=O)(=O)N1CCN(c2ccccc2F)CC1)c1cc(=O)c2ccccc2o1	none
Cc1cc(C)c2ccc(N)nc2c1O	none
COC(=O)c1ccccc1CON1C(=O)C(C)(C)N(OCc2ccccc2C(=O)OC)C(=O)C1(C)C	none | KCNK9 inh conf inactive | Kir21 sel inactive | HEK293 Tl ctr inactive
C=CCC1CCCC(=O)N2CCCC12 (stereo not given)	none (no result: hERG protect, Kir21 block, KCNQ1 pot, KCNK9 inh, KCNQ1 block)
COc1ccc(-n2ncc(C(C)NS(=O)(=O)c3cc(F)ccc3C)c2C)cc1 (stereo not given)	none
CN(CC(=O)NCCCN1CCOCC1)S(=O)(=O)c1ccc(Cl)cc1	none (no result: hERG protect, Kir21 block, KCNQ1 pot, KCNK9 inh, KCNQ1 block)
CCN(CC)c1nc(N)c2c(N)nc3c(c2c1C#N)CC(c1ccccc1)O3 (stereo not given)	none
Cc1noc(NS(=O)(=O)c2ccc(NC(=O)Nc3ccc(Cl)c(Cl)c3)cc2)c1C	none | KCNK9 inh conf inactive | Kir21 sel inactive | HEK293 Tl ctr inactive
NNc1nc2c(F)cccc2s1	none
CCc1ccc2cccc3c2c1N=CN3C	none
CCCCCCCCCCOC(=O)Cn1c(COc2ccccc2)[n+](C)c2ccccc21	Kir21 block -13.5, KCNK9 inh -14.7, KCNQ1 block 8 | KCNK9 inh conf 72.0% | Kir21 sel 75.0% | HEK293 Tl ctr 33.5%
CCc1nc(N2CCN(C(=O)c3ccco3)CC2)c2c3c(sc2n1)CCCC3	KCNK9 inh -10.3 | KCNK9 inh conf 50.0% | Kir21 sel inactive | HEK293 Tl ctr inactive

Compound activity (PubChem)
